Consider 20 compounds from ChEMBL document CHEMBL1143397 (J Med Chem, 2009).

Calls of active or inactive are those of the source. The rule behind the calls is not given here.

For assay [1], the target named is T1, Melatonin receptor type 1A (Homo sapiens, UniProt P48039). Briefly: Displacement of 2-[125I]iodomelatonin from human MT1 receptor expressed in CHO cells. It counts as cell-based.
For assay [2], the target named is T2, Melatonin receptor type 1B (Homo sapiens, UniProt P49286).
T2 sequence (P49286 whole entry): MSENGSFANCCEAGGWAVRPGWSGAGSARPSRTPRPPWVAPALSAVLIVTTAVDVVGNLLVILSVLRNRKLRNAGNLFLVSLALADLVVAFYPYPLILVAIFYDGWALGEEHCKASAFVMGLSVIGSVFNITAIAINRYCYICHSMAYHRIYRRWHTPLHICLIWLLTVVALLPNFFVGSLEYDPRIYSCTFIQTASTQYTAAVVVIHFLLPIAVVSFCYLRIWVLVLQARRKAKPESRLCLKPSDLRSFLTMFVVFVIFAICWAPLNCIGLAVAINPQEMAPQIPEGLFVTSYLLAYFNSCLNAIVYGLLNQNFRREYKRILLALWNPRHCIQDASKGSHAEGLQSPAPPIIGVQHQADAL
Briefly: Displacement of 2-[125I]iodomelatonin from human MT2 receptor expressed in CHO cells. In kind it is cell-based.

Assay [3] addresses T3, Melatonin receptor type 1B (Homo sapiens) (UniProt P49286).
T3 sequence (whole entry): T2 sequence (P49286 whole entry)
Briefly: Antagonist activity at human MT2 receptor expressed in CHO cells assessed as inhibition of forskolin-stimulated cAMP formation. In kind it is functional, cell-based. In outline: (§1)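 In stable human MT1- or MT2-CHO cells replated in 24-well plates, cells were given 20 min at 37 °C in serum-free medium with 30 µM rolipram and 100 µM forskolin, plus a test compound concentration series within 10-14 to 10^-4 M. Rolipram alone gave basal and rolipram plus forskolin gave maximal accumulation. cAMP was read by EIA kit.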
For orientation: Changes in cAMP serve as a functional read-out for many G protein-coupled receptors.

For assay [4], the target named is T1, Melatonin receptor type 1A. Briefly: Antagonist activity at human MT1 receptor expressed in CHO cells assessed as inhibition of forskolin-stimulated cAMP formation. It counts as functional, cell-based. In outline:
as §1

The species entered for assay [5] is Homo sapiens. Briefly: Selectivity ratio of Ki for human MT1 receptor to Ki for human MT2 receptor. In outline: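 Whole-cell competition binding used lifted human MT1- or MT2-CHO cells with 80-100 pM 2-[125I]iodomelatonin and test compound (1 pM to 1 µM), 1 h at 25 °C, stopped with cold 50 mM Tris-HCl pH 7.4. Ki came from IC50 by Cheng-Prusoff, mean of three determinations. The ratio is Ki MT1 / Ki MT2.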

For assay [6], the target named is T1, Melatonin receptor type 1A. The assay can be described thus: Activity at low-affinity binding site of human MT1 receptor expressed in CHO cells assessed as increase in potency of melatonin to inhibit forskolin-induced cAMP accumulation at 10 to 100 nM. In kind it is functional, cell-based.
For assay [7], the target named is T3, Melatonin receptor type 1B (Homo sapiens). The assay can be described thus: Activity at human MT2 receptor expressed in CHO cells assessed as increase in potency of melatonin to inhibit forskolin-induced cAMP accumulation at 10 nM. In kind it is functional, cell-based.
Assay [8] shares this target. Briefly: Activity at human MT2 receptor expressed in CHO cells assessed as increase in potency of melatonin to inhibit forskolin-induced cAMP accumulation at 100 nM. In kind it is functional, cell-based.
The target of assay [9] is T1, Melatonin receptor type 1A. The assay can be described thus: Activity at high-affinity binding site of human MT1 receptor expressed in CHO cells assessed as decrease in potency of melatonin to inhibit forskolin-induced cAMP accumulation at 10 to 100 nM.
Assay [10] has as its target T3, Melatonin receptor type 1B (Homo sapiens). Briefly: Activity at human MT2 receptor expressed in CHO cells assessed as inhibition of forskolin-stimulated cAMP formation at >10 nM. In kind it is functional, cell-based. In short, it runs like this:
as §1

T1 sequence (P48039 whole entry): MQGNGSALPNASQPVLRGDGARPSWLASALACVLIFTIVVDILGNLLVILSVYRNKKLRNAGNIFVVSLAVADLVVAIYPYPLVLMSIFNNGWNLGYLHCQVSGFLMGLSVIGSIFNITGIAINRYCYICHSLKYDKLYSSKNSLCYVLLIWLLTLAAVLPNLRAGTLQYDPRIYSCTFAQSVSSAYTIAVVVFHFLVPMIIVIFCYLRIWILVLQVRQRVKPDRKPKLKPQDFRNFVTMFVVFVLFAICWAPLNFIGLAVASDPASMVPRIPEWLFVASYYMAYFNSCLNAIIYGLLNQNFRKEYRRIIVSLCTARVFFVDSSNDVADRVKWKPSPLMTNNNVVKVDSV

Take `COc1cccc(C(CCNC(C)=O)c2ccc3ccccc3c2)c1` (stereo not drawn): the values for the Ki in assay [1] (read-out: Ki) and in [2] (read-out: Ki) were 132 nM and 0.11 nM, respectively.

Consider `CCC(=O)NCCc1c(CN2CCc3ccccc32)[nH]c2ccc(OC)cc12`, for which the Ki in assay [1] (read-out: Ki) was 38 nM; in assay [2] (read-out: Ki), 14.5 nM.

`COc1ccc2c(c1)c(CCNC(C)=O)c1n2CC2Cc3ccccc3N2C1` (stereo not drawn): the Ki in assay [1] (read-out: pKi (converted)) is 302 nM; in assay [2] (read-out: pKi (converted)), 60.3 nM.

As to `COc1ccc2c(c1)CCN2Cc1[nH]c2ccc(OC)cc2c1CCNC(C)=O`, the figures for the Ki in assay [1] (read-out: Ki) and in [2] (read-out: Ki) were 5.8 nM and 7.1 nM, respectively.

On to `CCC(=O)NCC1Cc2ccccc2Cc2ccc(OC)cc21` (stereo not drawn), for which the figures for the Ki in [1] (read-out: Ki) and in assay [2] (read-out: Ki) were 1.4 nM and 0.16 nM, respectively.

As for `COc1ccc2[nH]c(CN3CCc4ccccc43)c(CCNC(C)=O)c2c1`, the outcome in assay [3], in assay [4], in assay [6], in assay [7], in [8] and in [9] was Active. For the same compound, the Ki in assay [1] (read-out: Ki) was 101 nM; in assay [1] (read-out: pKi (converted)), 115 nM; in assay [2] (read-out: Ki), 1.1 nM; in [2] (read-out: pKi (converted)), 1.17 nM. For the same compound, the Ratio Ki in [5] is 91.

For the compound `CCC(=O)NC1Cc2ccccc2C(c2ccccc2)C1` (stereo not drawn), the Ki in assay [1] (read-out: Ki) came out at 59 nM; in [2] (read-out: Ki), 0.46 nM.

For the compound `COc1ccc2c(c1)[C@@H](CCNC(=O)C1CCC1)C[C@@H](c1ccccc1)C2`, the Ki in assay [1] (read-out: Ki) came out at 797 nM; in assay [2] (read-out: Ki), 0.9 nM.

As for `COc1cccc(Cc2oc3ccc(OC)cc3c2CCNC(C)=O)c1`, the Ki in assay [1] (read-out: Ki) turned out to be 27 nM; in [2] (read-out: Ki), 0.25 nM.

Take `COc1ccc2[nH]c(CN3CCc4ccc([N+](=O)[O-])cc43)c(CCNC(C)=O)c2c1`: the figures for the Ki in assay [1] (read-out: Ki), in [1] (read-out: pKi (converted)) and in assay [2] (read-out: Ki) were 302 nM, 309 nM and 26.5 nM, respectively.

`COc1ccc2[nH]c(CN3CCc4ccccc43)c(CCNC(=O)C3CCC3)c2c1`: the result in assay [10] and in [4] was Active. For the same compound, the Ki in assay [1] (read-out: Ki) was 1400 nM; in assay [2] (read-out: Ki), 148 nM; in assay [2] (read-out: pKi (converted)), 0.001 nM.

With `COc1ccc2[nH]c(CN3c4ccccc4CC3C)c(CCNC(C)=O)c2c1` (stereo not drawn), the Ki in assay [1] (read-out: Ki) amounted to 148 nM; in assay [2] (read-out: Ki) it was 14 nM. For the same compound, the Ratio Ki in assay [5] came out at 11.

In the case of `CCCC(=O)NCCc1c(CN2c3ccccc3CC2C)[nH]c2ccc(OC)cc12` (stereo not drawn), the Ki in assay [1] (read-out: Ki) is 41 nM; in assay [2] (read-out: Ki) it was 8 nM. Besides, the Ratio Ki in [5] was found to be 5.

For the compound `CCC(=O)NCc1cc2c(OC)cccc2n1Cc1ccc(Cl)cc1`, the Ki in assay [2] (read-out: Ki) stood at 9 nM.

Turning to `COc1ccc2[nH]c(CN3CCc4cc(C)ccc43)c(CCNC(C)=O)c2c1`, the Ki in [1] (read-out: Ki) was found to be 41 nM; in [2] (read-out: Ki), 15 nM.

As for `COc1cccc(/C(=C/CNC(C)=O)c2ccccc2)c1`, the Ki in [1] (read-out: Ki) was found to be 230 nM; in [2] (read-out: Ki), 2.5 nM.

Regarding `COc1ccc2c(c1)CC1Cn3c(c(CCNC(C)=O)c4cc(OC)ccc43)CN21` (stereo not drawn), in assay [1] (read-out: pKi (converted)), the Ki was 1780 nM.

Regarding `COc1ccc2[nH]c(CN3CCc4cc(Br)ccc43)c(CCNC(C)=O)c2c1`, the Ki in assay [1] (read-out: Ki) amounted to 85 nM; in assay [2] (read-out: Ki), 30 nM.

`COc1ccc2[nH]c(CN3CCc4ccc(N)cc43)c(CCNC(C)=O)c2c1`: the Ki in assay [1] (read-out: Ki) is 108 nM; in assay [2] (read-out: Ki), 118 nM.

Regarding `COc1ccc2[nH]c(CN3CCCC3)c(CCNC(C)=O)c2c1`, the Ki in assay [1] (read-out: Ki) worked out at 121 nM; in assay [2] (read-out: Ki) it was 25 nM.
